Drawing on PubChem BioAssay AID504382 (The Scripps Research Institute Molecular Screening Center, 2011), this text covers fluorescence artifact activation for 90 molecules.

Among all 2,500 compounds or so, about 460 (18%) were called active. The list is a sample of the results. Values without a mark were called inactive.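 How the source made its calls: active means mean activation above a cutoff of low control average plus 3 SD from the earlier screen (cut at about 12% in these data); inactive means the rest.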

The experiment is described as follows: compound fluorescence interference without thin filaments, confirmation, artefact control for cardiac RTF calcium sensitizer project, biochemical (AID 504382). The conditions noted are these: IANBD fluorescence interference counterscreen, buffer, EC20 Ca2+; at 7.2 µM; stronger effect = higher value; scaled: EC20 calcium 0, EC100 calcium 100. In outline: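 Medium: MOPS buffer, 190 mM, with KCl, MgCl2, EGTA, NTA, DTT, pH 7.20; Dosing: one dose of 7.2 µM, 0.7% DMSO; Probe or stimulus: calcium at EC20 level, 0.472 mM final; Incubation: 15 min, 25 °C; Evaluation: compound fluorescence interference relative to control well signal range; Signal: fluorescence, 480/540 nm.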
For orientation: The purpose of a counterscreen is to sort out artefacts and off-target activity.
As to `COc1ccc(/C=N/NC(=O)Cn2c(Cc3ccc(OC)c(OC)c3)nc3ccccc32)cc1`, the fluorescence artifact activation was 1.63%.

`O=C(NCc1ccco1)C1CCC(N2C(=O)C3C4CCC(C4)C3C2=O)CC1` (stereo not given): the fluorescence artifact activation was 0.07%. Regarding `COc1cc2c(cc1[N+](=O)[O-])-c1ccccc1C2`, the fluorescence artifact activation was 70.4% (active). In the case of `CCOCCCNc1ccc(-c2ccccc2)nn1` it was 1.31%. Take `CCN1C(=O)/C(=C/C=C2/SCCN2C)SC1=S`: the fluorescence artifact activation is 10.2%. As for `CN(C)c1ccc(/C=C/C(=O)c2ccc3c(c2)OCO3)cc1`, the fluorescence artifact activation is 2.49%. Take `O=C1/C(=C\c2c(NCCOCCO)nc3ccccn3c2=O)SC(=S)N1Cc1ccco1`: the fluorescence artifact activation is 31.6% (active). Turning to `O=C(Cc1ccccc1Cl)Nc1cccnc1`, the fluorescence artifact activation is 1.8%.

As to `CCc1ccccc1NC(=O)COc1ccc2c(=O)c(Oc3cc(C)ccc3C)coc2c1`, the fluorescence artifact activation was 664% (active). In the case of `COc1cccc2c1C(=O)c1c(O)c3c(c(O)c1C2=O)CC(O)(C(C)=NNC(=O)c1ccc(Cl)c(Cl)c1)CC3OC1CC(N)C(O)C(C)O1` (stereo not given) it was 0.12%.

In the case of `CN(C)c1ccc(C2C=C(c3ccc(Cl)cc3OC(F)F)Nc3ncnn32)cc1` (stereo not given), the fluorescence artifact activation is 28.8% (active). In the case of `Cn1c(=O)c2c(nc(NCCNC(=O)c3ccco3)n2Cc2ccccc2Cl)n(C)c1=O` it was 0.11%; in that of `CC(C)c1nnc(N2C(=O)C(O)=C(C(=O)c3cccs3)C2c2ccccc2)s1` (stereo not given), 0.07%. In the case of `CCCOc1ccc(C2C(C(=O)c3ccc(C)o3)=C(O)C(=O)N2CCCn2ccnc2)cc1` (stereo not given), the fluorescence artifact activation was 20.7% (active).

Take `O=C(NCc1ccco1)c1cccc2c1C(=O)c1ccc(N3CCCC3)cc1S2(=O)=O`: the fluorescence artifact activation was 0.41%. For `CCOC(=O)c1ccc(-c2c(-c3ccc4c(c3)OCO4)noc2C)cc1F`, the fluorescence artifact activation is 0.96%.

In the case of `CC(C)CN1CCN(Cc2cccn2-c2ccc(Cl)cn2)CC1CCO` (stereo not given), the fluorescence artifact activation is 26.8% (active). In the case of `Cc1cc(C)c[n+](-c2[nH]c(=O)sc2/C=N/NC([S-])=Nc2ccccc2)c1` it was 0.17%; in that of `COc1cc(/C=C2\CCC(C)C3=C(c4cc(OC)c(OC)c(OC)c4)C(C#N)=C(N)OC32)cc(OC)c1OC` (stereo not given), 14.5% (active).

`CCN1/C(=C\c2ccc3ccccc3[n+]2CC)Sc2cc(C)ccc21`: the fluorescence artifact activation was 20.2% (active). In the case of `O=C(NN=Cc1c(O)ccc2ccccc12)c1ccncc1` it was -0.04%; in that of `CC(=O)c1ccc(C(=O)Nc2sc3c(c2C(N)=O)CCN(Cc2ccccc2)C3)cc1`, -0.06%. In the case of `COc1cccc(S(=O)(=O)Nc2cccc(C(=O)N3CCCCCC3)c2)c1` it was 0.03%; in that of `Cc1ccc(Cn2c(Sc3nnc(C)s3)nc3c2c(=O)[nH]c(=O)n3C)cc1`, 42.6% (active).

In the case of `CCCCCCNC(=O)C(C#N)c1nc2ccccc2nc1N1CCCC1` (stereo not given), the fluorescence artifact activation was 0.17%. As to `Cc1ccc(S(=O)(=O)N2CCN(c3ncccn3)CC2)cc1C`, the fluorescence artifact activation is -0.05%.

Consider `CSc1ccc(C2NC(=O)c3c(sc4c3CCN(C)C4)N2)cc1` (stereo not given), for which the fluorescence artifact activation was 4.52%. In the case of `Cc1ccsc1C1C=C(c2cccc(Br)c2)Nc2ncnn21` (stereo not given) it was -0.01%; in that of `Cc1ccc(C)c(OCCN2C(=O)NC3(CCc4ccccc4C3)C2=O)c1` (stereo not given), 0.24%; in that of `CCN1CCN(c2c(/C=C3\SC(=S)N(Cc4ccco4)C3=O)c(C)c(C#N)c(=O)n2C)CC1`, 0.03%. In the case of `O=C1c2cccc3c(O)ccc(c23)C(=O)N1Cc1ccccc1` it was 11.9% (active); in that of `CCCCc1ccc(NC(=O)c2cnccn2)cc1`, 9.08%; in that of `O=C(N1CCOCC1)N1CCC(n2nnc3ccccc32)CC1`, 0.06%.

As for `COC1C(CO)OC(n2c3c(Cl)cccc3c3c4c(c5c6cccc(Cl)c6[nH]c5c32)C(=O)NC4=O)C(O)C1O` (stereo not given), the fluorescence artifact activation is 0.02%. In the case of `COc1cccc(CNC(=O)CCC(=O)N2CC(C)Oc3ccccc32)c1OC` (stereo not given) it was 0.11%; in that of `CN(CC(=O)N1CCN(c2ncccn2)CC1)S(=O)(=O)c1ccc(Cl)cc1`, 0%. In the case of `CN(C)c1ccc(/C=C/C(=O)c2cc(Cl)ccc2O)cc1` it was 0.19%. On to `Cc1nc(NC(=O)C(Cl)Cl)sc1C(=O)N(C)C`, for which the fluorescence artifact activation was 0.56%. In the case of `O=C1c2cccc3c([N+](=O)[O-])ccc(c23)C(=O)N1Cc1cccnc1` it was 0.04%.

`CN(C)CCOc1ccccc1C(C)(C)C`: the fluorescence artifact activation is 0.06%. In the case of `OC(CNCC1CCCO1)Cn1c2ccc(Br)cc2c2cc(Br)ccc21` (stereo not given) it was 12.3% (active). In the case of `Cc1ccc(S(=O)(=O)NC(C)(C)CN2CCC(Cc3ccccc3)CC2)cc1` it was 3.9%; in that of `Cc1ccc(CC2C(=O)N(c3ccc(C)cc3)C(=O)C2C)cc1` (stereo not given), 0.52%; in that of `Cc1ccc(C2C(C#N)=C(N)SC(N)=C2C#N)cc1`, 0.33%. In the case of `O=C(Cc1ccccc1)Nn1c(O)c(/C=C2\C=Nc3ccccc32)sc1=S` it was 29.4% (active). Turning to `CN1CCCN(Cc2cccc3ccccc23)CC1`, the fluorescence artifact activation is 0.24%.

Turning to `COC(=O)CSc1nc2c(c(=O)n(C)c(=O)n2C)n1CCCc1ccccc1`, the fluorescence artifact activation was 52.3% (active).

Take `CCn1c(CSCc2ccccc2)n[nH]c1=S`: the fluorescence artifact activation was 0.18%. In the case of `O=C(NC1CCCCC1)c1cccc2c1C(=O)c1ccc(N3CCCC3)cc1S2(=O)=O` it was 23.8% (active); in that of `COc1cccc2c1C(=O)c1c(O)c3c(c(O)c1C2=O)C[C@](O)(C(C)=O)C[C@H]3O[C@@H]1C[C@@H](N)[C@@H](O)[C@@H](C)O1`, -0.05%. In the case of `CC/C(=C/c1sc2ccccc2[n+]1CC)SC` it was 2.16%; in that of `O=C(Oc1ccc2ccc(=O)oc2c1)c1cccs1`, 0.02%.

For the molecule `Cc1cc(C(=O)NNC(=S)Nc2ccccc2C)cs1`, the fluorescence artifact activation is 1.65%. Take `COc1ccc(-n2c(O)c(/C=N/NS(=O)(=O)c3cc(C)ccc3C)c3ccccc3c2=O)cc1OC`: the fluorescence artifact activation was 0.84%. Take `CCN(CC)C(=O)C1CCC(CNS(=O)(=O)c2cccc3cccnc23)CC1` (stereo not given): the fluorescence artifact activation is -0.02%.

As to `CN(C)c1ccc(/C=C/c2nc3ccccc3c(=O)n2-c2ccc(C(=O)O)cc2)cc1`, the fluorescence artifact activation was 0.13%. Regarding `COc1ccc2[nH]c(C)c(CCN(Cc3cccs3)C(=S)Nc3ccc(F)cc3)c2c1`, the fluorescence artifact activation is 1.01%.

For the molecule `O=c1c(-c2ccc(O)cc2O)coc2cc(O)cc(O)c12`, the fluorescence artifact activation was 0.09%. In the case of `COc1cc(/C=C/C=C2/CC/C(=C/C=C/c3ccc(O)c(OC)c3)C2=O)ccc1O` it was 7.81%; in that of `CCOC(=O)c1ccc(N2C(=O)C3C(C2=O)C(C(=O)c2ccc(Cl)cc2)N2CCCC32)cc1` (stereo not given), 1.5%.

Consider `Cc1ccc(NC2OC(C(O)CO)C(O)C2O)cc1[N+](=O)[O-]` (stereo not given), for which the fluorescence artifact activation is 5.79%. As to `Cn1nc(-c2ccccc2)c2nc3ccccc3nc21`, the fluorescence artifact activation was 0.09%. In the case of `COc1ccc(NC(=O)c2cccc(-c3ccc(O)cc3)c2)cn1` it was -0.04%. In the case of `COc1cc([N+](=O)[O-])ccc1N/C=C/C(=O)c1cccs1` it was 0.6%; in that of `COc1ccc2c(c1)c(/C=C/c1cc[n+](C)cc1)cn2C`, 0.08%. In the case of `Cc1ccc2[nH]c(C)c(/C=C/c3cc[n+](C)cc3)c2c1` it was 54.8% (active); in that of `Cc1cc(C)n(-c2nc3ccccc3nc2Nc2ccc3[nH]c(=O)[nH]c3c2)n1`, 4.66%; in that of `N=c1oc2ccccc2cc1-c1nc(-c2ccccc2)cs1`, 0.03%. On to `COc1ccc(Cl)cc1-c1nc(SCC(=O)NC(C)C)n[nH]1`, for which the fluorescence artifact activation is 0.53%. Take `CCC(C)[C@H](NC(=O)N1CCC(C)CC1)C(=O)OC` (stereo not given in full): the fluorescence artifact activation was -0.05%. Take `O=C(O)C1=C[C@H](c2ccccc2)C[C@H](OCc2ccc(CO)cc2)O1`: the fluorescence artifact activation was 0.07%. In the case of `COc1ccc(CN2CCC(C(=O)N3CCN(c4ccccc4F)CC3)CC2)cc1OC` it was 0.36%; in that of `CCOC(=O)C(C)Sc1nnc(Cc2cc(=O)[nH]c(=O)[nH]2)n1-c1ccc(Cl)cc1` (stereo not given), 0.21%. Take `Oc1[nH]c2ccccc2c1N=Nc1ccccc1Cl`: the fluorescence artifact activation was 0.13%. In the case of `CCCCN1C(=O)/C(=C/C=C2\Oc3ccccc3N2CC)SC1=S` it was 16.6% (active); in that of `O=C(CC1CCCC1)N1CCN(S(=O)(=O)c2ccccc2)CC1`, 0.13%; in that of `COc1ccc(Nc2nc3ccc(C)cc3cc2C#N)c(OC)c1`, 0.04%. As to `O=C(NCc1ccccc1)C1(c2cccc(F)c2)CCCC1`, the fluorescence artifact activation is 0.26%.

Take `Cc1cc(C)c(C#N)c(SCc2nnc(-c3ccccc3)o2)n1`: the fluorescence artifact activation was 14.5% (active). In the case of `COc1ccc(CC(=O)N(C)Cc2cccc(F)c2)cc1S(=O)(=O)N1CCOCC1` it was 0.26%; in that of `Cc1ccc(Cl)c(NC(=O)CN(C)CC(=O)Nc2ccc(F)c(F)c2F)c1Cl`, 0.02%. As for `C#CCOCCOCCOCCNc1nc(N2CCN(C(=O)CCCCCCCCCCNC(=O)[C@@H](CCSC)n3cc(CCO)nn3)CC2)nc(N2CCN(C(=O)CCCCCCCCCCNC(=O)[C@H](CCSC)n3cc(CCO)nn3)CC2)n1`, the fluorescence artifact activation is 0.15%.

In the case of `Cc1cc(C)cc(C(=O)NC(CC(N)=O)c2ccc(N3CCCCCC3)c([N+](=O)[O-])c2)c1` (stereo not given), the fluorescence artifact activation is 0.1%. Take `CS(=O)(=O)c1ccc(C(=O)OCC(=O)Nc2cccnc2Cl)cc1[N+](=O)[O-]`: the fluorescence artifact activation is 0%. In the case of `COCCN(CCOC)Cc1c(O)ccc2c1O/C(=C\c1ccco1)C2=O` it was 0.11%; in that of `Nc1ccc2nc3c(=O)[nH]c(=S)[nH]c3nc2c1`, 6.07%. As to `O=C(CCC1CCCN(C(=O)c2ccncc2)C1)NCc1ccc(F)c(F)c1` (stereo not given), the fluorescence artifact activation is 0.02%.

With `O=C(NCC(=O)N(Cc1cccs1)C(C(=O)NC1CCCCC1)c1ccncc1)c1ccco1` (stereo not given), the fluorescence artifact activation was 0.04%. In the case of `O=C(NCCCN1CCCC1=O)c1cccc(S(=O)(=O)Nc2ccc(Br)cc2)c1` it was 0.07%; in that of `Cc1cccc(NC(=S)Nc2ccc(N3CCOCC3)cc2)c1C`, 0.78%.
